Molecular target: Monoacylglycerol lipase ABHD6 (Mus musculus) (UniProt Q8R2Y0)
Assay: brain ABHD6 inhibition after oral dosing, late-stage follow-up, in vivo study for DAGLb inhibitor project, gel-based competitive ABPP, fluorescence, mouse, set 2 (AID 602343)
Conditions: stronger effect = higher value
Summary of the method: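 Assay system: mouse brain membrane ABHD6, in vivo dosing. Quantity: brain membrane protein at 1 mg/mL. Repeats: one replicate per group. Evaluation: % inhibition vs vehicle. Measured by: SDS-PAGE with in-gel fluorescence, band integrated optical density. Timing: Brains taken 4 h post-dose, probe labeling 30 min at 37 °C.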

[1] = dose or concentration not given here
[2] = measured here: inhibition at 1 mg/kg p.o.
[3] = measured here: inhibition at 5 mg/kg p.o.

Sequence of Monoacylglycerol lipase ABHD6 (Mus musculus) (Q8R2Y0 whole entry, looked up): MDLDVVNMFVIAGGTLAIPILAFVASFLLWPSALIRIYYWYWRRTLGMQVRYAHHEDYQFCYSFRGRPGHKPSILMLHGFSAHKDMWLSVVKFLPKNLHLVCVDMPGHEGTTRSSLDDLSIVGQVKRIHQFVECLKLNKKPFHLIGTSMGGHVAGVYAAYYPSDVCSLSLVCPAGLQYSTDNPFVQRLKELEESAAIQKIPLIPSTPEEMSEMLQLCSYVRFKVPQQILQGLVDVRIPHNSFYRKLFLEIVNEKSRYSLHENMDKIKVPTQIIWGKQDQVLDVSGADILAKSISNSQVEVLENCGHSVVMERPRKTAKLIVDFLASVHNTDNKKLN

## COc1ccc(-c2ccc(-c3cn(C(=O)N4CCCCC4c4ccccc4)nn3)cc2)cc1 (centres undefined)
[1]
  inhibition: 99%
[2]
  inhibition: 55%
[3]
  inhibition: 55%

## COc1ccccc1-c1ccc(-c2cn(C(=O)N3CCCCC3Cc3ccccc3)nn2)cc1 (centres undefined)
[1]
  inhibition: 99%
[2]
  inhibition: 30%
[3]
  inhibition: 95%

## O=C(N1CCCCC1Cc1ccccc1)n1cc(-c2ccc(-c3ccccc3)cc2)nn1 (centres undefined)
[1]
  inhibition: 100%
[2]
  inhibition: 0%
[3]
  inhibition: 99%

From PubChem BioAssay AID602343 (The Scripps Research Institute Molecular Screening Center, 2012)
